From ChEMBL document CHEMBL3739314, “Discovery of Nanomolar Dengue and West Nile Virus Protease Inhibitors Containing a 4-Benzyloxyphenylglycine Residue” (J Med Chem, 2015)
Active and inactive are the calls of the source. The rule behind the calls is not given here.

Legend:
West Nile virus [1] = test: Inhibition of West Nile virus NS2B-NS3 protease at 0 to 48 uM incubated for 1 hr by tryptophan quenching assay
dengue virus type 2 [2] = test: Inhibition of Dengue virus serotype-2 NS2B-NS3 protease at 0 to 48 uM incubated for 1 hr by tryptophan quenching assay
Trypsin (Homo sapiens) = Trypsin (Homo sapiens) (UniProt P07477+P07478+P35030); test: Inhibition of trypsin (unknown origin) using Boc-Val-Pro-Arg-AMC as substrate at 25 uM preincubated with protein for 15 mins followed by substrate addition by continuous fluorimetric assay relative to control
[3] = biological target: Prothrombin (Homo sapiens) (UniProt P00734); test: Inhibition of thrombin (unknown origin) using Boc-Val-Pro-Arg-AMC as substrate at 25 uM preincubated with protein for 15 mins followed by substrate addition measured for 10 mins by continuous fluorimetric assay relative to control
West Nile virus [4] = test: Inhibition of West Nile virus NS2B-NS3 protease using 2-Abz-Gly-Leu-Lys-Arg-Gly-Gly-[…]-Tyr-NH2 as substrate at 50 uM preincubated with protein for 15 mins followed by substrate addition measured for 15 mins by FRET assay
Procedure, shortened: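 Linked WNV NS2B-NS3 protease (150 nM) was preincubated 15 min with inhibitor (50 μM final) in 50 mM Tris-HCl pH 9, 10% ethylene glycol, 0.0016% Brij 58. […] Percent inhibition was taken from the slope relative to the no-inhibitor control, in triplicate.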

[5] = Inhibition of West Nile virus NS2B-NS3 protease using 2-Abz-Gly-Leu-Lys-Arg-Gly-Gly-[…]-Tyr-NH2 as substrate preincubated with protein for 15 mins followed by substrate addition measured for 15 mins by FRET assay
Procedure, shortened: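 WNV NS2B-NS3 linked construct at 75 nM (40 nM in one case) in pH 9 Tris buffer, preincubated 15 min with eight inhibitor concentrations (ranges 0–1 up to 0–50 μM). Substrate was 50 μM, with FRET readout over 15 min. IC50 was fitted from triplicates.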

[6] = Inhibition of Dengue virus serotype-2 NS2B-NS3 protease using 2-Abz-Nle-Lys-Arg-Arg-Ser-(3-NO2)-Tyr-NH2 as substrate preincubated with protein for 15 mins followed by substrate addition measured for 15 mins by FRET assay; design: species or system dengue virus type 2
Procedure, shortened: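 DENV-2 NS2B-NS3 linked construct at 30 nM (15 nM in some cases), same pH 9 Tris buffer, 15 min preincubation and FRET read-out. Eight inhibitor concentrations spanned 0–1, 0–2, 0–6 or 0–50 μM, with substrate at 50 μM. IC50 was fitted from triplicates.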

dengue virus type 2 [7] = test: Potency index, ratio of EC50 for relative to Bz-Lys-Arg-Phg-NH2 to EC50 for test compound for antiviral activity against Dengue virus serotype-2 infected in African green monkey Vero cells after 7 days by virus yield reduction assay; type: functional
Procedure, shortened: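 Huh-7 cells (10^4/well) in DMEM + 10% FBS, held overnight at 37 °C, then infected with DENV-2 (MOI 1) with nontoxic compound concentrations. Each concentration in triplicate, 48 h at 37 °C, then supernatants pooled. Titres by plaque assay on Vero E6 (10^-1 to 10^-6 dilutions, 1 h adsorption, 7 days, formaldehyde fix, crystal violet, plaque count). EC50 from nonlinear dose-response fit; reference inhibitor also assayed.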

dengue virus type 2 [8] = test: Antiviral activity against Dengue virus serotype-2 infected in African green monkey Vero cells after 7 days by virus yield reduction assay; type: functional, organism-based
West Nile virus [9] = test: Antiviral activity against West Nile virus infected in human HuH7 cells after 3 days by virus yield reduction assay; type: functional, organism-based; settings: Huh-7, 72 h
[10] = Cytotoxicity against human HuH7 cells infected with Dengue virus serotype-2 assessed as cell viability after 48 hrs by Cell-Titer-Glo luminescent viability assay; type: cell-based, Huh-7
Procedure, shortened: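 Huh-7 cells (10^4/well) were seeded in DMEM + 10% FBS overnight, then infected with WT DENV-2 (MOI 1) in the presence of compound, triplicate per concentration. After 48 h at 37 °C, medium was replaced with fresh DMEM and viability was read by CellTiter-Glo luminescence. CC50 was determined.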

[11] = Cytotoxicity against human HuH7 cells infected with West Nile virus assessed as cell viability after 48 hrs by Cell-Titer-Glo luminescent viability assay; type: cell-based, Huh-7
Procedure, shortened: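 Huh-7 cells (10^4/well, DMEM + 10% FBS, overnight) were infected with WT WNV (MOI 0.1) alongside compound, each concentration in triplicate. After 48 h at 37 °C, fresh DMEM was added and viability was measured by CellTiter-Glo luminescence. CC50 was determined.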

[12] = Permeability of compound after 5 hrs by PAMPA; type: ADME; settings: read-out: permeability
Procedure, shortened: (§1)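 Precoated PAMPA plates were equilibrated 1 h at room temperature. Donor wells received 200 μM compound in PBS, in triplicate, and acceptor wells received PBS. After 5 h at room temperature, donor and acceptor concentrations were quantified by RP-HPLC UV at 254 nm against six-point calibration curves (10–200 μM). Pe and mass retention were calculated by literature formulas.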

[13] = Retention time of compound by RP-HPLC analysis; type: physicochemical
[14] = Permeability of compound assessed as compound mass retention after 5 hrs by PAMPA; type: ADME; procedure, shortened: as §1
[15] = Half life in Sprague-Dawley rat liver microsomes incubated for 30 mins by UV-HPLC method; type: ADME
Procedure, shortened: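 Pooled male rat liver microsomes (0.2 mg/mL protein) with NADPH (10 mM) in DPBS were preincubated 15 min at 37 °C. Compound (100 μM) was added and incubated at 37 °C; aliquots were taken at 0, 2, 5, 10, 20 and 30 min. Samples were quenched with equal-volume acetonitrile, chilled and centrifuged, and parent remaining was quantified by RP-HPLC UV against reference peak areas. Testosterone served as positive control.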

West Nile virus [16] = test: Potency index, ratio of EC50 for relative to Bz-Lys-Arg-Phg-NH2 to EC50 for test compound for antiviral activity against West Nile virus infected in human HuH7 cells after 3 days by virus yield reduction assay; type: functional, Huh-7
Procedure, shortened: (§2)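 Huh-7 cells (10^4/well) in DMEM + 10% FBS, overnight at 37 °C, then infected with WNV (MOI 0.1) plus compound, triplicate, 48 h. Pooled supernatant plaque-titrated on Vero E6 (10^-2 to 10^-7, 3 days, crystal violet), giving EC50 by nonlinear fit. Viability of the same infected cells by CellTiter-Glo luminescence gave CC50. Reference inhibitor also assayed.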

[17] = Selectivity index, ratio of CC50 for African green monkey Vero cells to EC50 for Dengue virus serotype-2 infected in African green monkey Vero cells; type: toxicity, cell-based; settings: read-out: Ratio CC50/EC50
[18] = Selectivity index, ratio of CC50 for human HuH7 cells to EC50 for West Nile virus infected in human HuH7 cells; type: toxicity, cell-based, Huh-7; settings: read-out: Ratio CC50/EC50; procedure, shortened: as §2

Which inhibition (West Nile virus [1]) does the source give for `COc1cccc(COc2ccc([C@@H](NC(=O)[C@H](CCCCN)NC(=O)[C@H](CCCNC(=N)N)NC(=O)c3ccc(-c4cccs4)s3)C(N)=O)cc2)c1` here?
Its inhibition is “Active”.

What about the inhibition (dengue virus type 2 [2]) of the same molecule?
The inhibition was “Active”.

What about the inhibition (Trypsin (Homo sapiens)) of the same molecule?
Its inhibition is “inactive”.

And the inhibition [3]?
The inhibition was “inactive”.

What about the inhibition (West Nile virus [4]) of the same molecule?
The inhibition was 100%.

And the IC50 [5]?
The IC50 was 0.557 µM.

And the IC50 [6]?
The IC50 was 0.176 µM.

What about the “Ratio EC50” value (dengue virus type 2 [7]) of the same molecule?
The value was 25.

And the EC50 (dengue virus type 2 [8])?
Its EC50 is 3.42 µM.

What about the EC50 (West Nile virus [9]) of the same molecule?
Its EC50 is 15.6 µM.

And the CC50 at 48 h [10]?
Its CC50 at 48 h is > 100 µM.

And the CC50 at 48 h [11]?
Its CC50 at 48 h is > 100 µM.

What about the Papp at 5 h [12] of the same molecule?
The Papp at 5 h was 0.65 ×10⁻⁶ cm/s.

And the Retention_time [13]?
The Retention_time was 3.28 min.

And the permeability [14]?
Its permeability is 1.15%.

And the half-life [15]?
The half-life was 2.92 h.

What about the “Ratio EC50” value (West Nile virus [16]) of the same molecule?
The value was 7.

What about the selectivity ratio [17] of the same molecule?
Its selectivity ratio is > 25.

What about the selectivity ratio [18] of the same molecule?
The selectivity ratio was > 7.
